Measured values as given in ChEMBL document CHEMBL4138126, “Synthesis, antiproliferative, anti-tubulin activity, and docking study of new 1,2,4-triazoles as potential combretastatin analogues” (Eur J Med Chem, 2017).

Tests used:
[1] = test system: HepG2; experiment: Cytotoxicity in human HepG2 cells assessed as reduction in cell viability incubated for 48 hrs by MTT assay; type: functional, cell-based; settings: HepG2, 48 h
How it was run: (§1)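 HepG2 and HL60 (ATCC) grown in DMEM with 10% FBS, 2 mM L-glutamine, penicillin/streptomycin, amphotericin B at 37 °C, 5% CO2. Samples dissolved in DMSO, diluted thousandfold in assay. Cells seeded in serum-free medium, treated with serial concentrations 48 h; MTT 4 h, formazan dissolved in acidified isopropanol, A570. Triplicates averaged; viability relative to untreated/vehicle control.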

[2] = test system: HL-60; experiment: Cytotoxicity in human HL60 cells assessed as reduction in cell viability incubated for 48 hrs by MTT assay; type: functional, cell-based; settings: HL-60, 48 h; how it was run: as §1
[3] = test system: HL-60(TB); experiment: Growth inhibition of human HL-60(TB) cells assessed as cell growth at 10 uM after 48 hrs by sulforhodamine B assay; type: functional; settings: HL-60, 48 h, read-out: Activity
How it was run: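 Screened by the NCI in its 60-cell-line panel covering nine cancer types, including leukemia. Compounds were added at a single concentration, and the cultures were incubated for 48 h. Results are reported as percent growth inhibition.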

[4] = test system: MOLT-4; experiment: Growth inhibition of human MOLT4 cells assessed as cell growth at 10 uM after 48 hrs by sulforhodamine B assay; type: functional; settings: MOLT-4, 48 h, read-out: Activity
How it was run: (§2)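 NCI 60-cell-line panel screen (nine cancer types). Compounds added at single concentration 10^-5 M, cultures incubated 48 h; growth inhibition percentages reported.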

[5] = test system: RPMI-8226; experiment: Growth inhibition of human RPMI8226 cells assessed as cell growth at 10 uM after 48 hrs by sulforhodamine B assay; type: functional; settings: RPMI-8226, 48 h, read-out: Activity; how it was run: as §2
[6] = test system: A549; experiment: Growth inhibition of human A549/ATCC cells assessed as cell growth at 10 uM after 48 hrs by sulforhodamine B assay; type: functional; settings: A549, 48 h, read-out: Activity; how it was run: as §2
[7] = test system: EKVX; experiment: Growth inhibition of human EKVX cells assessed as cell growth at 10 uM after 48 hrs by sulforhodamine B assay; type: functional; settings: read-out: Activity; how it was run: as §2
[8] = test system: HOP-92; experiment: Growth inhibition of human HOP92 cells assessed as cell growth at 10 uM after 48 hrs by sulforhodamine B assay; type: functional; settings: HOP-92, 48 h, read-out: Activity; how it was run: as §2
[9] = test system: NCI-H23; experiment: Growth inhibition of human NCI-H23 cells assessed as cell growth at 10 uM after 48 hrs by sulforhodamine B assay; type: functional; settings: NCI-H23, 48 h, read-out: Activity; how it was run: as §2
[10] = test system: NCI-H460; experiment: Growth inhibition of human NCI-H460 cells assessed as cell growth at 10 uM after 48 hrs by sulforhodamine B assay; type: functional; settings: NCI-H460, 48 h, read-out: Activity; how it was run: as §2
[11] = test system: NCI-H522; experiment: Growth inhibition of human NCI-H522 cells assessed as cell growth at 10 uM after 48 hrs by sulforhodamine B assay; type: functional; settings: NCI-H522, 48 h, read-out: Activity; how it was run: as §2
[12] = test system: HCT-116; experiment: Growth inhibition of human HCT116 cells assessed as cell growth at 10 uM after 48 hrs by sulforhodamine B assay; type: functional; settings: HCT-116, 48 h, read-out: Activity; how it was run: as §2
[13] = test system: HCT-15; experiment: Growth inhibition of human HCT15 cells assessed as cell growth at 10 uM after 48 hrs by sulforhodamine B assay; type: functional; settings: HCT-15, 48 h, read-out: Activity; how it was run: as §2
[14] = test system: HT-29; experiment: Growth inhibition of human HT-29 cells assessed as cell growth at 10 uM after 48 hrs by sulforhodamine B assay; type: functional; settings: HT-29, 48 h, read-out: Activity; how it was run: as §2
[15] = test system: SW-620; experiment: Growth inhibition of human SW620 cells assessed as cell growth at 10 uM after 48 hrs by sulforhodamine B assay; type: functional; settings: SW-620, 48 h, read-out: Activity
How it was run: (§3)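 NCI 60-cell-line panel from nine tumour types (leukaemia, lung, colon, CNS, melanoma, ovarian, renal, prostate, breast). Each compound was added at one single concentration, and cultures were incubated for 48 h. Results are reported as percent growth inhibition.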

[16] = test system: SF-268; experiment: Growth inhibition of human SF268 cells assessed as cell growth at 10 uM after 48 hrs by sulforhodamine B assay; type: functional; settings: SF-268, 48 h, read-out: Activity; how it was run: as §2
[17] = test system: SF-295; experiment: Growth inhibition of human SF295 cells assessed as cell growth at 10 uM after 48 hrs by sulforhodamine B assay; type: functional; settings: SF-295, 48 h, read-out: Activity; how it was run: as §2
[18] = test system: SNB-19; experiment: Growth inhibition of human SNB19 cells assessed as cell growth at 10 uM after 48 hrs by sulforhodamine B assay; type: functional; settings: SNB-19, 48 h, read-out: Activity; how it was run: as §3
[19] = test system: U-251; experiment: Growth inhibition of human U251 cells assessed as cell growth at 10 uM after 48 hrs by sulforhodamine B assay; type: functional; settings: U-251, 48 h, read-out: Activity; how it was run: as §3
[20] = test system: Malme-3M; experiment: Growth inhibition of human MALME-3M cells assessed as cell growth at 10 uM after 48 hrs by sulforhodamine B assay; type: functional; settings: read-out: Activity; how it was run: as §2
[21] = test system: M14; experiment: Growth inhibition of human M14 cells assessed as cell growth at 10 uM after 48 hrs by sulforhodamine B assay; type: functional; settings: M14, 48 h, read-out: Activity; how it was run: as §2
[22] = test system: SK-MEL-2; experiment: Growth inhibition of human SK-MEL-2 cells assessed as cell growth at 10 uM after 48 hrs by sulforhodamine B assay; type: functional; settings: SK-MEL-2, 48 h, read-out: Activity; how it was run: as §2
[23] = test system: OVCAR-4; experiment: Growth inhibition of human OVCAR4 cells assessed as cell growth at 10 uM after 48 hrs by sulforhodamine B assay; type: functional; settings: OVCAR-4, 48 h, read-out: Activity; how it was run: as §2
[24] = test system: OVCAR-8; experiment: Growth inhibition of human OVCAR8 cells assessed as cell growth at 10 uM after 48 hrs by sulforhodamine B assay; type: functional; settings: OVCAR-8, 48 h, read-out: Activity; how it was run: as §2
[25] = test system: SK-OV-3; experiment: Growth inhibition of human SKOV3 cells assessed as cell growth at 10 uM after 48 hrs by sulforhodamine B assay; type: functional; settings: SK-OV-3, 48 h, read-out: Activity; how it was run: as §2
[26] = test system: ACHN; experiment: Growth inhibition of human ACHN cells assessed as cell growth at 10 uM after 48 hrs by sulforhodamine B assay; type: functional; settings: read-out: Activity; how it was run: as §2
[27] = test system: RXF 393; experiment: Growth inhibition of human RXF393 cells assessed as cell growth at 10 uM after 48 hrs by sulforhodamine B assay; type: functional; settings: RXF 393, 48 h, read-out: Activity; how it was run: as §2
[28] = test system: TK-10; experiment: Growth inhibition of human TK10 cells assessed as cell growth at 10 uM after 48 hrs by sulforhodamine B assay; type: functional; settings: TK-10, 48 h, read-out: Activity; how it was run: as §3
[29] = test system: UO-31; experiment: Growth inhibition of human UO31 cells assessed as cell growth at 10 uM after 48 hrs by sulforhodamine B assay; type: functional; settings: UO-31, 48 h, read-out: Activity; how it was run: as §3
[30] = test system: DU-145; experiment: Growth inhibition of human DU145 cells assessed as cell growth at 10 uM after 48 hrs by sulforhodamine B assay; type: functional; settings: DU-145, 48 h, read-out: Activity; how it was run: as §2
[31] = test system: MCF7; experiment: Growth inhibition of human MCF7 cells assessed as cell growth at 10 uM after 48 hrs by sulforhodamine B assay; type: functional; settings: MCF7, 48 h, read-out: Activity; how it was run: as §2
[32] = test system: BT-549; experiment: Growth inhibition of human BT549 cells assessed as cell growth at 10 uM after 48 hrs by sulforhodamine B assay; type: functional; settings: BT-549, 48 h, read-out: Activity; how it was run: as §2

Q: What does the source list for `CCOc1ccc(-n2nc(C(=O)Nc3ccc(F)c(F)c3)nc2-c2cc(OC)c(OC)c(OC)c2)cc1`?
A: IC50 [1]: 31.8 µM; IC50 [2]: 17.1 µM; growth at 10 µM [3]: 89%; growth at 10 µM [4]: 50%; growth at 10 µM [5]: 12.3%; growth at 10 µM [6]: 62%; growth at 10 µM [7]: 76.5%; growth at 10 µM [8]: 67%; growth at 10 µM [9]: 77.3%; growth at 10 µM [10]: 77.9%; growth at 10 µM [11]: 61.1%; growth at 10 µM [12]: 51.2%; growth at 10 µM [13]: 63.8%; growth at 10 µM [14]: 74.6%; growth at 10 µM [15]: 89.9%; growth at 10 µM [16]: 84.9%; growth at 10 µM [17]: 60.5%; growth at 10 µM [18]: 86.8%; growth at 10 µM [19]: 70.3%; growth at 10 µM [20]: 86.7%; growth at 10 µM [21]: 70.2%; growth at 10 µM [22]: 78.4%; growth at 10 µM [23]: 66.1%; growth at 10 µM [24]: 42.2%; growth at 10 µM [25]: 85.2%; growth at 10 µM [26]: 64.5%; growth at 10 µM [27]: 84.6%; growth at 10 µM [28]: 87.4%; growth at 10 µM [29]: 42.6%; growth at 10 µM [30]: 80%; growth at 10 µM [31]: 78.8%; growth at 10 µM [32]: 65.5%

Q: Which IC50 [1] does the source give for `COc1cccc(-n2nc(C(=O)Nc3ccccc3)nc2-c2cc(OC)c(OC)c(OC)c2)c1` here?
A: Its IC50 is 6.53 µM.

Q: And the IC50 [2]?
A: Its IC50 is over 100 µM.

Q: And the growth at 10 µM [3]?
A: The growth at 10 µM was 121%.

Q: What about the growth at 10 µM [4] of the same molecule?
A: The growth at 10 µM was 105%.

Q: What about the growth at 10 µM [5] of the same molecule?
A: Its growth at 10 µM is 108%.

Q: And the growth at 10 µM [6]?
A: Its growth at 10 µM is 92.4%.

Q: What about the growth at 10 µM [7] of the same molecule?
A: The growth at 10 µM was 91.2%.

Q: What about the growth at 10 µM [8] of the same molecule?
A: Its growth at 10 µM is 97.9%.

Q: And the growth at 10 µM [9]?
A: The growth at 10 µM was 111%.

Q: What about the growth at 10 µM [10] of the same molecule?
A: The growth at 10 µM was 107%.

Q: What about the growth at 10 µM [11] of the same molecule?
A: The growth at 10 µM was 65.5%.

Q: And the growth at 10 µM [12]?
A: Its growth at 10 µM is 91.3%.

Q: What about the growth at 10 µM [13] of the same molecule?
A: Its growth at 10 µM is 88%.

Q: What about the growth at 10 µM [14] of the same molecule?
A: The growth at 10 µM was 79.9%.

Q: What about the growth at 10 µM [15] of the same molecule?
A: The growth at 10 µM was 100%.

Q: And the growth at 10 µM [16]?
A: Its growth at 10 µM is 88.6%.

Q: And the growth at 10 µM [17]?
A: Its growth at 10 µM is 91.9%.

Q: What about the growth at 10 µM [18] of the same molecule?
A: The growth at 10 µM was 102%.

Q: And the growth at 10 µM [19]?
A: The growth at 10 µM was 93.6%.

Q: And the growth at 10 µM [20]?
A: Its growth at 10 µM is 95.9%.

Q: And the growth at 10 µM [21]?
A: The growth at 10 µM was 102%.

Q: What about the growth at 10 µM [22] of the same molecule?
A: Its growth at 10 µM is 98%.

Q: And the growth at 10 µM [23]?
A: Its growth at 10 µM is 81.8%.

Q: What about the growth at 10 µM [24] of the same molecule?
A: Its growth at 10 µM is 101%.

Q: What about the growth at 10 µM [25] of the same molecule?
A: The growth at 10 µM was 102%.

Q: And the growth at 10 µM [26]?
A: The growth at 10 µM was 93.8%.

Q: And the growth at 10 µM [27]?
A: The growth at 10 µM was 97.9%.

Q: And the growth at 10 µM [28]?
A: Its growth at 10 µM is 53.2%.

Q: What about the growth at 10 µM [29] of the same molecule?
A: The growth at 10 µM was 61.6%.

Q: And the growth at 10 µM [30]?
A: Its growth at 10 µM is 104%.

Q: What about the growth at 10 µM [31] of the same molecule?
A: The growth at 10 µM was 91.6%.

Q: And the growth at 10 µM [32]?
A: Its growth at 10 µM is 87.4%.
